From ChEMBL document CHEMBL1154126, “Sulforaphane induces cell-cycle arrest and apoptosis in cultured human lung adenocarcinoma LTEP-A2 cells and retards growth of LTEP-A2 xenografts in vivo” (J Nat Prod, 2008) come the findings set out here.

SMILES strings stand for the structures.

The subject of assay [1] is OVCAR-3. In words: Antiproliferative activity against human OVCAR-3 cells. In kind it is functional, cell-based.
The nature of assay [2]: Antiproliferative activity against human LTEP-A2 cells assessed as viable cells at 12.5 uM after 24 hrs by trypan blue exclusion assay. In kind it is functional. Conditions: LTEP-A2, 24 h, read-out: Activity. In short, it runs like this: (§1)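 Suspension-grown LTEP-A2 cells in RPMI 1640 with 20% heat-inactivated bovine serum, penicillin and streptomycin. Exponentially growing cells were added at 400 000 cells/mL to medium with 6.25–50 µM compound. Trypan blue-excluding cells were counted at 3, 24, 48 and 72 h relative to controls. IC50 was interpolated from 24 h dose-response curves. Three independent experiments, mean ± SD.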

For assay [3], the system named is LTEP-A2. The assay is described as follows: Antiproliferative activity against human LTEP-A2 cells by trypan blue exclusion assay. In kind it is functional, cell-based. In short, it runs like this: as §1
Assay [4] is described as follows: Antiproliferative activity against human LTEP-A2 cells after 24 hrs by trypan blue exclusion assay. It counts as functional, cell-based. Conditions: LTEP-A2, 24 h. The method, boiled down:
as §1

A short description of assay [5]: Antiproliferative activity against human LS 174T cells. Particulars: LS174T. In kind it is functional, cell-based.
Assay [6] in a line: Antiproliferative activity against human LTEP-A2 cells assessed as viable cells at 25 uM after 24 hrs by trypan blue exclusion assay. It counts as functional. Conditions: LTEP-A2, 24 h, read-out: Activity. In short, it runs like this:
as §1

Assay [7] has as its system DU-145. The assay is described as follows: Antiproliferative activity against human DU145 cells assessed as viable cells after 24 hrs. Particulars: DU-145, 24 h.
Assay [8] concerns Jurkat. In words: Antiproliferative activity against human lymphoblastoid cells using annexin-V FITC and PI staining by flow cytometry. For orientation: A flow cytometer gives signals particle by particle.

Regarding `S=C=NCCc1ccccc1` [PHENETHYLISOTHIOCYANATE], the IC50 turned out to be 23.2 µM in assay [1], 20 µM in assay [4] and 7 µM in assay [5]. Further, the viability at 12.5 µM in assay [2] is 12%. Besides, in assay [3], the Activity result is “Dose-dependent effect”. Also, the viability at 25 µM in assay [6] was found to be 81%.
In the case of `C[S+]([O-])CCCCN=C=S` (stereo not given) [SULFORAPHANE], the IC50 worked out at 10 µM in assay [7], 6.25 µM in assay [4], 95 µM in assay [5] and 3.8 µM in assay [8].

As usually defined, the IC50 is the midpoint of a concentration-inhibition curve.
